{"source": "paper PMC6482957", "about": "(Nature structural & molecular biology, 2018)", "key": {"p300-ZZ": {"system": "p300-ZZ", "test": "1H,15N HSQC NMR titration, p300-ZZ", "assay_type": "binding, human", "summary_of_the_method": "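Human p300 ZZ (aa 1663–1713) carried an N-terminal His-tag and was expressed in BL21(DE3) RIL in M9 with 15NH4Cl and 0.05 mM ZnCl2. Induction was 0.2 mM IPTG, overnight at 18 °C. Protein was Ni-NTA purified and the tag cleaved. 0.1 mM sample in 20 mM Tris-HCl pH 7.0, 100 mM NaCl, 5 mM DTT, 8% D2O. Unlabeled HAT domain (1:2) was added first, then H3 peptide; chemical shift changes were monitored at 298K.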"}, "[1]": {"system": "BD-RING-PHD (BRP) region of p300", "test": "1H,15N HSQC NMR titration, p300 BD-RING-PHD", "assay_type": "binding, human", "settings": "15N-labeled BD-RING-PHD, 298K, pH 7.0"}, "[2]": {"system": "histone acetylation in H1299 cells", "test": "Histone acetylation levels in H1299 stable cells", "assay_type": "cell-based, human", "settings": "n = 3; for H3K4, H3K9 and H4 acetylation / Increase of H3K18 and H3K27 acetylation: p300-BRPHZT"}, "[3]": {"system": "chromatin of H1299 cells (FLAG, H3K18ac, H3K27ac)", "test": "ChIP-seq / ChIP-qPCR in H1299 stable cells", "assay_type": "cell-based, human", "settings": "for Chromatin binding / H3K18ac and H3K27ac occupancies: ChIP-seq, H1299", "summary_of_the_method": "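H1299 cells (RPMI, 10% FBS) were lentivirally transduced with FLAG-p300-BRPHZT (wild type or mutant) and blasticidin-selected for 4–6 days. Cells were crosslinked with 1% formaldehyde for 10 min, quenched with 125 mM glycine, and nuclei were lysed in 1% SDS buffer and sonicated. Chromatin was immunoprecipitated overnight at 4 °C with 2–4 μg antibody, washed in low-salt, high-salt and LiCl buffers, and reverse-crosslinked. DNA went to SYBR qPCR (IgG or H3 normalization, two negative-control loci) or sequencing.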"}, "chromatin in H1299 cells": {"system": "chromatin in H1299 cells", "test": "Chromatin association of FLAG-p300BRPHZT", "assay_type": "cell-based, human", "settings": "H1299 stable cells, ChIP-western and salt fractionation", "summary_of_the_method": "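H1299 cells stably expressing FLAG-p300-BRPHZT variants were used. For protein-ChIP, cells were formaldehyde-crosslinked and nuclear lysates sonicated, then pulled down overnight at 4 °C on anti-FLAG M2 agarose. Beads were washed in low-salt, high-salt and LiCl buffers, and bound protein was read by western blot. For salt fractionation, cells were swollen in hypotonic HEPES buffer and nuclei isolated, then nuclei were extracted 30 min at 4 °C in glycerol wash buffer with 75 mM NaCl and the supernatant collected.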"}}, "data": [{"molecule": "H4_1–9(Ser1): H4_1–9(Ser1) (SGRGKGGKG)", "values": [{"measurement": "Binding to p300-ZZ", "setting": "p300-ZZ; authors' conclusion from NMR titration", "result": "almost negligible binding"}]}, {"molecule": "HAT domain: p300 HAT domain (aa 1287–1663, Y1467F) (protein, left off: His-tag, N-terminal, cleaved) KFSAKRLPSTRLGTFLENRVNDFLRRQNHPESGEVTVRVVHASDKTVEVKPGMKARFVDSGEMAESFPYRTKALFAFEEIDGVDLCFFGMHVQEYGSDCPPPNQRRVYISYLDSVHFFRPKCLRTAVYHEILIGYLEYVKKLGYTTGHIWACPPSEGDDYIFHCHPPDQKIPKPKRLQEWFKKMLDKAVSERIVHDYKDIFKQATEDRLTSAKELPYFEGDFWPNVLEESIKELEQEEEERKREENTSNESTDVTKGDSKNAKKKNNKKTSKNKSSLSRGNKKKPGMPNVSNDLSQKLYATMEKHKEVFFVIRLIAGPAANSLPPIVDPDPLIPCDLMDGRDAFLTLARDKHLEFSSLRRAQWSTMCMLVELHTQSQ", "values": [{"measurement": "Interaction with BD-RING-PHD", "setting": "[1]", "result": "rapid disappearance of resonances"}, {"measurement": "Resonance perturbations in p300-ZZ in presence of HAT domain", "setting": "p300-ZZ; HSQC, 298K, pH 7.0, HAT (1:2 molar ratio) added first, then peptide", "result": "very small changes in ZZ"}, {"measurement": "Interaction between isolated HAT and ZZ domains", "setting": "p300-ZZ; HSQC, p300-ZZ with unlabeled HAT (1:2 molar ratio)", "result": "interact only weakly"}]}, {"molecule": "N1671A: p300 BRPHZT loss-of-function mutation of ZZ (protein, left off: FLAG, end not stated, kept) TQSSPAPGQSKKKIFKPEELRQALMPTLEALYRQDPESLPFRQPVDPQLLGIPDYFDIVKSPMDLSTIKRKLDTGQYQEPWQYVDDIWLMFNNAWLYNRKTSRVYKYCSKLSEVFEQEIDPVMQSLGYCCGRKLEFSPQTLCCYGKQLCTIPRDATYYSYQNRYHFCEKCFNEIQGESVSLGDDPSQPQTTINKEQFSKRKNDTLDPELFVECTECGRKMHQICVLHHEIIWPAGFVCDGCLKKSARTRKENKFSAKRLPSTRLGTFLENRVNDFLRRQNHPESGEVTVRVVHASDKTVEVKPGMKARFVDSGEMAESFPYRTKALFAFEEIDGVDLCFFGMHVQEYGSDCPPPNQRRVYISYLDSVHFFRPKCLRTAVYHEILIGYLEYVKKLGYTTGHIWACPPSEGDDYIFHCHPPDQKIPKPKRLQEWYKKMLDKAVSERIVHDYKDIFKQATEDRLTSAKELPYFEGDFWPNVLEESIKELEQEEEERKREENTSNESTDVTKGDSKNAKKKNNKKTSKNKSSLSRGNKKKPGMPNVSNDLSQKLYATMEKHKEVFFVIRLIAGPAANSLPPIVDPDPLIPCDLMDGRDAFLTLARDKHLEFSSLRRAQWSTMCMLVELHTQSQDRFVYTCAECKHHVETRWHCTVCEDYDLCITCYNTKNHDHKMEKLGLGLDDESNNQQAAATQSPGDSRRLSIQRCIQSLVHACQCRNANCSLPSCQKMKRVVQHTKGCKRKTNGGCPICKQLIALCCYHAKHCQENKCPVPFCLNIKQKLRQQQLQHRLQQAQMLRR", "values": [{"measurement": "H3K4, H3K9 and H4 acetylation", "setting": "[2]", "result": "without affecting"}, {"measurement": "Increase of H3K18 and H3K27 acetylation", "setting": "[2]", "result": "greatly attenuated"}, {"measurement": "Chromatin binding", "setting": "[3]", "result": "incapable of gaining the chromatin binding"}, {"measurement": "H3K18ac and H3K27ac occupancies", "setting": "[3]", "result": "no increase"}, {"measurement": "Association of p300 BRPHZT with chromatin", "setting": "chromatin in H1299 cells", "result": "substantially reduced"}]}, {"molecule": "D1690A (protein, left off: FLAG, end not stated, kept) TQSSPAPGQSKKKIFKPEELRQALMPTLEALYRQDPESLPFRQPVDPQLLGIPDYFDIVKSPMDLSTIKRKLDTGQYQEPWQYVDDIWLMFNNAWLYNRKTSRVYKYCSKLSEVFEQEIDPVMQSLGYCCGRKLEFSPQTLCCYGKQLCTIPRDATYYSYQNRYHFCEKCFNEIQGESVSLGDDPSQPQTTINKEQFSKRKNDTLDPELFVECTECGRKMHQICVLHHEIIWPAGFVCDGCLKKSARTRKENKFSAKRLPSTRLGTFLENRVNDFLRRQNHPESGEVTVRVVHASDKTVEVKPGMKARFVDSGEMAESFPYRTKALFAFEEIDGVDLCFFGMHVQEYGSDCPPPNQRRVYISYLDSVHFFRPKCLRTAVYHEILIGYLEYVKKLGYTTGHIWACPPSEGDDYIFHCHPPDQKIPKPKRLQEWYKKMLDKAVSERIVHDYKDIFKQATEDRLTSAKELPYFEGDFWPNVLEESIKELEQEEEERKREENTSNESTDVTKGDSKNAKKKNNKKTSKNKSSLSRGNKKKPGMPNVSNDLSQKLYATMEKHKEVFFVIRLIAGPAANSLPPIVDPDPLIPCDLMDGRDAFLTLARDKHLEFSSLRRAQWSTMCMLVELHTQSQDRFVYTCNECKHHVETRWHCTVCEDYALCITCYNTKNHDHKMEKLGLGLDDESNNQQAAATQSPGDSRRLSIQRCIQSLVHACQCRNANCSLPSCQKMKRVVQHTKGCKRKTNGGCPICKQLIALCCYHAKHCQENKCPVPFCLNIKQKLRQQQLQHRLQQAQMLRR", "values": [{"measurement": "H3K4, H3K9 and H4 acetylation", "setting": "[2]", "result": "without affecting"}, {"measurement": "Increase of H3K18 and H3K27 acetylation", "setting": "[2]", "result": "greatly attenuated"}, {"measurement": "Chromatin binding", "setting": "[3]", "result": "incapable of gaining the chromatin binding"}, {"measurement": "H3K18ac and H3K27ac occupancies", "setting": "[3]", "result": "no increase"}, {"measurement": "Association of p300 BRPHZT with chromatin", "setting": "chromatin in H1299 cells", "result": "substantially reduced"}]}, {"molecule": "N1132A: p300 BRPHZT BD mutation that abrogates acetyllysine binding (protein, left off: FLAG, end not stated, kept) TQSSPAPGQSKKKIFKPEELRQALMPTLEALYRQDPESLPFRQPVDPQLLGIPDYFDIVKSPMDLSTIKRKLDTGQYQEPWQYVDDIWLMFNNAWLYARKTSRVYKYCSKLSEVFEQEIDPVMQSLGYCCGRKLEFSPQTLCCYGKQLCTIPRDATYYSYQNRYHFCEKCFNEIQGESVSLGDDPSQPQTTINKEQFSKRKNDTLDPELFVECTECGRKMHQICVLHHEIIWPAGFVCDGCLKKSARTRKENKFSAKRLPSTRLGTFLENRVNDFLRRQNHPESGEVTVRVVHASDKTVEVKPGMKARFVDSGEMAESFPYRTKALFAFEEIDGVDLCFFGMHVQEYGSDCPPPNQRRVYISYLDSVHFFRPKCLRTAVYHEILIGYLEYVKKLGYTTGHIWACPPSEGDDYIFHCHPPDQKIPKPKRLQEWYKKMLDKAVSERIVHDYKDIFKQATEDRLTSAKELPYFEGDFWPNVLEESIKELEQEEEERKREENTSNESTDVTKGDSKNAKKKNNKKTSKNKSSLSRGNKKKPGMPNVSNDLSQKLYATMEKHKEVFFVIRLIAGPAANSLPPIVDPDPLIPCDLMDGRDAFLTLARDKHLEFSSLRRAQWSTMCMLVELHTQSQDRFVYTCNECKHHVETRWHCTVCEDYDLCITCYNTKNHDHKMEKLGLGLDDESNNQQAAATQSPGDSRRLSIQRCIQSLVHACQCRNANCSLPSCQKMKRVVQHTKGCKRKTNGGCPICKQLIALCCYHAKHCQENKCPVPFCLNIKQKLRQQQLQHRLQQAQMLRR", "values": [{"measurement": "p300-BRPHZT occupancy and H3K18ac and H3K27ac levels at target gene regions", "setting": "[3]; ChIP-qPCR, H1299, n = 3", "result": "decrease"}, {"measurement": "Association of p300 BRPHZT with chromatin", "setting": "chromatin in H1299 cells", "result": "substantially reduced"}]}, {"molecule": "WT p300-BRPHZT: p300 BD-RING-PHD-HAT-ZZ-TAZ2 region (BRPHZT, amino acids 1035–1830) (protein, left off: FLAG, end not stated, kept) TQSSPAPGQSKKKIFKPEELRQALMPTLEALYRQDPESLPFRQPVDPQLLGIPDYFDIVKSPMDLSTIKRKLDTGQYQEPWQYVDDIWLMFNNAWLYNRKTSRVYKYCSKLSEVFEQEIDPVMQSLGYCCGRKLEFSPQTLCCYGKQLCTIPRDATYYSYQNRYHFCEKCFNEIQGESVSLGDDPSQPQTTINKEQFSKRKNDTLDPELFVECTECGRKMHQICVLHHEIIWPAGFVCDGCLKKSARTRKENKFSAKRLPSTRLGTFLENRVNDFLRRQNHPESGEVTVRVVHASDKTVEVKPGMKARFVDSGEMAESFPYRTKALFAFEEIDGVDLCFFGMHVQEYGSDCPPPNQRRVYISYLDSVHFFRPKCLRTAVYHEILIGYLEYVKKLGYTTGHIWACPPSEGDDYIFHCHPPDQKIPKPKRLQEWYKKMLDKAVSERIVHDYKDIFKQATEDRLTSAKELPYFEGDFWPNVLEESIKELEQEEEERKREENTSNESTDVTKGDSKNAKKKNNKKTSKNKSSLSRGNKKKPGMPNVSNDLSQKLYATMEKHKEVFFVIRLIAGPAANSLPPIVDPDPLIPCDLMDGRDAFLTLARDKHLEFSSLRRAQWSTMCMLVELHTQSQDRFVYTCNECKHHVETRWHCTVCEDYDLCITCYNTKNHDHKMEKLGLGLDDESNNQQAAATQSPGDSRRLSIQRCIQSLVHACQCRNANCSLPSCQKMKRVVQHTKGCKRKTNGGCPICKQLIALCCYHAKHCQENKCPVPFCLNIKQKLRQQQLQHRLQQAQMLRR", "values": [{"measurement": "Global levels of acetylation at all sites tested", "setting": "[2]; whole cell extract", "result": "increased"}, {"measurement": "H3K18ac and H3K27ac occupancies", "setting": "[3]", "result": "evident increase"}, {"measurement": "Number of p300-BRPHZT binding sites (FLAG ChIP-seq)", "setting": "[3]; M2 Flag antibody, H1299, MACS p ≤1e−8", "result": 679}]}, {"molecule": "HAT-ZZ: HAT-ZZ domain (aa 1287–1713, Y1467F) (protein, left off: His-tag, N-terminal, cleaved) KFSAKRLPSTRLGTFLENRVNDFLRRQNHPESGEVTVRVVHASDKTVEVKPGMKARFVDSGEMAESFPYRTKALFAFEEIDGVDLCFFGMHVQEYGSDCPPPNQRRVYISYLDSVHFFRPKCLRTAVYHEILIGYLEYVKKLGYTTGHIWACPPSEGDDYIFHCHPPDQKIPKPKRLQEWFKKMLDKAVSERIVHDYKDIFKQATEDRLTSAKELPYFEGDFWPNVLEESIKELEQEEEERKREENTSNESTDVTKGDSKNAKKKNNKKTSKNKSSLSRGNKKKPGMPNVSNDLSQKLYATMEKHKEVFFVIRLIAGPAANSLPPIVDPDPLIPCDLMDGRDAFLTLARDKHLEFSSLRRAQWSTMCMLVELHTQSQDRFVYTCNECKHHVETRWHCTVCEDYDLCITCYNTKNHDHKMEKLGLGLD", "values": [{"measurement": "Interaction with BD-RING-PHD", "setting": "[1]", "result": "weakened"}]}]}
